Results reported in ChEMBL document CHEMBL3244036, “Inhibition of beef-brain and dog-heart (Na+ + k+) activated adenosine triphosphatase by carbon-3 branched cardenolides” (J Med Chem, 1978).

What was measured:
[1] = species on record: Bos taurus; test: Inhibition of beef-brain Na(+)/K(+) ATPase assessed as oxidation of NADH using ATP substrate preincubated for 5 mins
Summary of the method: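 Microsomal enzyme from frozen, partially thawed beef brain. Pyruvate kinase/lactate dehydrogenase-coupled system with inhibitor (in water, or DMSO made up with water) preincubated 5 min before adding ATP. NADH oxidation followed photometrically. Final volume 2.95 mL. At least four roughly log-equidistant concentrations, each in duplicate or triplicate. IC50 from linear regression of % inhibition against log concentration.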

[2] = species on record: Canis lupus familiaris; test: Inhibition of dog-heart microsomal Na(+)/K(+) ATPase using ATP substrate
Summary of the method: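 Microsomal enzyme from frozen dog heart in Tris-HCl pH 7.4 containing MgCl2, KCl and NaCl. Preincubated with inhibitor for 5 min, then pyruvate kinase, lactate dehydrogenase, phosphoenolpyruvate and NADH added. Reaction started with ATP; NADH oxidation read photometrically. At least four log-spaced concentrations, each in duplicate or triplicate. Linear regression of % inhibition against log concentration.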

[3] = species on record: Bos taurus; test: Inhibition of beef-brain Na(+)/K(+) ATPase assessed as oxidation of NADH using ATP substrate at 5 uM preincubated for 5 mins relative to digitoxigenin

| Compound | ID50 [1] [µmol] | ID50 [2] [µmol] | fold change (FC) [3] |
| --- | --- | --- | --- |
| C[C@]12CC[C@@](O)(CC3CO3)C[C@H]1CC[C@@H]1[C@@H]2CC[C@]2(C)[C@@H](C3=CC(=O)OC3)CC[C@]12O (some centres not stated) | 3.65 | 1.69 | 100 |
| C#C[C@@]1(O)CC[C@@]2(C)[C@H](CC[C@@H]3[C@@H]2CC[C@]2(C)[C@@H](C4=CC(=O)OC4)CC[C@]32O)C1 | 2.11 |  |  |
| C[C@@]1(O)CC[C@@]2(C)[C@H](CC[C@@H]3[C@@H]2CC[C@]2(C)[C@@H](C4=CC(=O)OC4)CC[C@]32O)C1 | 11.4 |  |  |
| C[C@]12CC[C@]3(CO3)C[C@H]1CC[C@@H]1[C@@H]2CC[C@]2(C)[C@@H](C3=CC(=O)OC3)CC[C@]12O | 0.74 |  |  |
| C[C@]12CC[C@](O)(CC3CO3)C[C@H]1CC[C@@H]1[C@@H]2CC[C@]2(C)[C@@H](C3=CC(=O)OC3)CC[C@]12O (some centres not stated) | 4.06 |  |  |
| C=CC[C@]1(O)CC[C@@]2(C)[C@H](CC[C@@H]3[C@@H]2CC[C@]2(C)[C@@H](C4=CC(=O)OC4)CC[C@]32O)C1 | 1.25 | 0.55 | 100 |
| C#C[C@]1(O)CC[C@@]2(C)[C@H](CC[C@@H]3[C@@H]2CC[C@]2(C)[C@@H](C4=CC(=O)OC4)CC[C@]32O)C1 | 0.25 | 0.12 | 100 |
| CC[C@@]1(O)CC[C@@]2(C)[C@H](CC[C@@H]3[C@@H]2CC[C@]2(C)[C@@H](C4=CC(=O)OC4)CC[C@]32O)C1 | 6.4 |  |  |
| C[C@]12CC[C@](O)(CC(O)CO)C[C@H]1CC[C@@H]1[C@@H]2CC[C@]2(C)[C@@H](C3=CC(=O)OC3)CC[C@]12O (some centres not stated) | 2.34 |  |  |
| C=C[C@@]1(O)CC[C@@]2(C)[C@H](CC[C@@H]3[C@@H]2CC[C@]2(C)[C@@H](C4=CC(=O)OC4)CC[C@]32O)C1 | 6.68 |  |  |
| C[C@]12CC[C@@](O)(C(O)CO)C[C@H]1CC[C@@H]1[C@@H]2CC[C@]2(C)[C@@H](C3=CC(=O)OC3)CC[C@]12O (some centres not stated) | 15.4 | 7.8 | 100 |
| CC[C@]1(O)CC[C@@]2(C)[C@H](CC[C@@H]3[C@@H]2CC[C@]2(C)[C@@H](C4=CC(=O)OC4)CC[C@]32O)C1 | 2.15 | 0.73 | 100 |
| C[C@]12CC[C@@](O)(CC(O)CO)C[C@H]1CC[C@@H]1[C@@H]2CC[C@]2(C)[C@@H](C3=CC(=O)OC3)CC[C@]12O (some centres not stated) | 7.66 | 4.44 | 100 |
| C[C@]12CC[C@](O)(C3CO3)C[C@H]1CC[C@@H]1[C@@H]2CC[C@]2(C)[C@@H](C3=CC(=O)OC3)CC[C@]12O (some centres not stated) | 3.17 |  |  |
| C[C@]1(O)CC[C@@]2(C)[C@H](CC[C@@H]3[C@@H]2CC[C@]2(C)[C@@H](C4=CC(=O)OC4)CC[C@]32O)C1 | 0.92 | 0.32 | 100 |
| C[C@]12CC[C@H](O)C[C@H]1CC[C@@H]1[C@@H]2CC[C@]2(C)[C@@H](C3=CC(=O)OC3)CC[C@]12O | 0.096 | 0.035 |  |
| C[C@]12CC[C@@](O)(C3CO3)C[C@H]1CC[C@@H]1[C@@H]2CC[C@]2(C)[C@@H](C3=CC(=O)OC3)CC[C@]12O (some centres not stated) | 2.03 | 1.1 | 100 |
| C[C@]12CC[C@](O)(C(O)CO)C[C@H]1CC[C@@H]1[C@@H]2CC[C@]2(C)[C@@H](C3=CC(=O)OC3)CC[C@]12O (some centres not stated) | 1.7 |  |  |
| C=CC[C@@]1(O)CC[C@@]2(C)[C@H](CC[C@@H]3[C@@H]2CC[C@]2(C)[C@@H](C4=CC(=O)OC4)CC[C@]32O)C1 | 5.81 |  |  |
| C[C@]12CC[C@](O)(c3ccccc3)C[C@H]1CC[C@@H]1[C@@H]2CC[C@]2(C)[C@@H](C3=CC(=O)OC3)CC[C@]12O | 5.81 |  |  |
| C[C@]12CC[C@@]3(CO3)C[C@H]1CC[C@@H]1[C@@H]2CC[C@]2(C)[C@@H](C3=CC(=O)OC3)CC[C@]12O | 0.71 | 0.275 | 100 |
| C[C@]12CC[C@@](O)(c3ccccc3)C[C@H]1CC[C@@H]1[C@@H]2CC[C@]2(C)[C@@H](C3=CC(=O)OC3)CC[C@]12O | 2.11 | 0.6 | 100 |
| C[C@]12CC[C@@H](O)C[C@H]1CC[C@@H]1[C@@H]2CC[C@]2(C)[C@@H](C3=CC(=O)OC3)CC[C@]12O | 1.17 |  |  |
| C=C[C@]1(O)CC[C@@]2(C)[C@H](CC[C@@H]3[C@@H]2CC[C@]2(C)[C@@H](C4=CC(=O)OC4)CC[C@]32O)C1 | 0.31 | 0.092 | 100 |
